This is an account of results in ChEMBL document CHEMBL1629431, “Synthesis and antitumor activity of some 2, 3-disubstituted quinazolin-4(3H)-ones and 4, 6- disubstituted- 1, 2, 3, 4-tetrahydroquinazolin-2H-ones” (2010).

Holding throughout (format): functional
For one assay, the system named is 786-0. Description: Growth inhibition of human 786-0 cells at 10 uM after 48 hrs by coulter counter method. Particulars: 786-0, 48 h, read-out: GI. In outline:
(§1)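 Single high-dose NCI 60-cell-line panel screen across nine tumor subpanels. Test solutions (0.2 mL) were added in duplicate to wells holding 1.8 mL of culture at 6 × 10⁴ cells/mL. Controls got PBS and DMSO at identical dilutions. Incubation was 48 h at 37 °C in humidified 5% CO₂. Cells were diluted 10-fold in saline, Coulter-counted and dilution-corrected. Results were expressed as percent growth inhibition versus control.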

Another assay relates to HOP-92. Description: Growth inhibition of human HOP92 cells at 10 uM after 48 hrs by coulter counter method. The settings on record: HOP-92, 48 h, read-out: GI. The essentials: as §1
A further assay relates to HCT-116. The assay can be described thus: Growth inhibition of human HCT116 cells at 10 uM after 48 hrs by coulter counter method. The settings on record: HCT-116, 48 h, read-out: GI. The essentials: as §1
For a further assay, the system named is MCF7. The assay can be described thus: Growth inhibition of human MCF7 cells at 10 uM after 48 hrs by coulter counter method. Particulars: MCF7, 48 h, read-out: GI. The essentials: as §1
Assay [1] in a line: Growth inhibition of human […] cells at 10 uM after 48 hrs by coulter counter method. The settings on record: read-out: GI. The essentials: as §1
Assay [2] in a line: Growth inhibition of human Hs 578T cells at 10 uM after 48 hrs by coulter counter method. The settings on record: read-out: GI. The essentials: as §1
For the next assay, the system named is MDA-MB-231. Description: Growth inhibition of human MDA-MB-231 cells at 10 uM after 48 hrs by coulter counter method. Particulars: MDA-MB-231, 48 h, read-out: GI. The essentials:
as §1

Another assay concerns SK-MEL-2. Description: Growth inhibition of human SK-MEL-2 cells at 10 uM after 48 hrs by coulter counter method. The settings on record: SK-MEL-2, 48 h, read-out: GI. In outline: as §1
A further assay relates to NCI-H23. The assay can be described thus: Growth inhibition of human NCI-H23 cells at 10 uM after 48 hrs by coulter counter method. Particulars: NCI-H23, 48 h, read-out: GI. The essentials:
as §1

The subject of another assay is A549. The assay can be described thus: Growth inhibition of human A549 cells at 10 uM after 48 hrs by coulter counter method. The settings on record: A549, 48 h, read-out: GI. In outline:
as §1

Another assay has as its system UO-31. Description: Growth inhibition of human UO31 cells at 10 uM after 48 hrs by coulter counter method. The settings on record: UO-31, 48 h, read-out: GI. The essentials:
as §1

In the next assay the test system is UACC-62. Description: Growth inhibition of human UACC62 cells at 10 uM after 48 hrs by coulter counter method. The settings on record: UACC-62, 48 h, read-out: GI. The essentials:
as §1

The test system of a further assay is PC-3. Description: Growth inhibition of human PC3 cells at 10 uM after 48 hrs by coulter counter method. The settings on record: PC-3, 48 h, read-out: GI. In outline:
as §1

In another assay the test system is SK-OV-3. The assay can be described thus: Growth inhibition of human SKOV3 cells at 10 uM after 48 hrs by coulter counter method. Particulars: SK-OV-3, 48 h, read-out: GI. The essentials: as §1
A further assay has as its system SF-539. Description: Growth inhibition of human SF539 cells at 10 uM after 48 hrs by coulter counter method. The settings on record: SF-539, 48 h, read-out: GI. In outline: as §1
A further assay concerns COLO 205. The assay can be described thus: Growth inhibition of human COLO205 cells at 10 uM after 48 hrs by coulter counter method. Particulars: COLO 205, 48 h, read-out: GI. The essentials:
as §1

Another assay concerns SNB-75. The assay can be described thus: Growth inhibition of human SNB75 cells at 10 uM after 48 hrs by coulter counter method. The settings on record: SNB-75, 48 h, read-out: GI. The essentials: as §1
A further assay deals with U-251. Description: Growth inhibition of human U251 cells at 10 uM after 48 hrs by coulter counter method. The settings on record: U-251, 48 h, read-out: GI. In outline: as §1
The subject of the next assay is HL-60(TB). The assay can be described thus: Growth inhibition of human HL-60(TB) cells at 10 uM after 48 hrs by coulter counter method. Particulars: HL-60, 48 h, read-out: GI. In outline:
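Part of the NCI 60-cell-line single-high-dose panel. Cells were seeded at 6 × 10⁴ cells/mL with test solution in duplicate wells, alongside PBS/DMSO controls at identical dilutions. Plates were held 48 h at 37 °C in a humidified 5% CO₂ incubator. Cells were then diluted 10-fold in saline and counted by Coulter counter, with counts corrected for dilution. Results are percent growth of treated cells, reported as GI %.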

Another assay relates to OVCAR-4. The assay can be described thus: Growth inhibition of human OVCAR4 cells at 10 uM after 48 hrs by coulter counter method. The settings on record: OVCAR-4, 48 h, read-out: GI. The essentials:
as §1

The subject of a further assay is NCI-H522. Description: Growth inhibition of human NCI-H522 cells at 10 uM after 48 hrs by coulter counter method. The settings on record: NCI-H522, 48 h, read-out: GI. In outline:
as §1

In the next assay the test system is SF-268. Description: Growth inhibition of human SF268 cells at 10 uM after 48 hrs by coulter counter method. Particulars: SF-268, 48 h, read-out: GI. In outline:
as §1

The next assay has as its system T47D. Description: Growth inhibition of human T47D cells at 10 uM after 48 hrs by coulter counter method. Particulars: read-out: GI. The essentials: as §1
The subject of the next assay is M14. The assay can be described thus: Growth inhibition of human M14 cells at 10 uM after 48 hrs by coulter counter method. The settings on record: M14, 48 h, read-out: GI. In outline:
as §1

A further assay deals with NCI-H226. The assay can be described thus: Growth inhibition of human NCI-H226 cells at 10 uM after 48 hrs by coulter counter method. The settings on record: NCI-H226, 48 h, read-out: GI. In outline: as §1
Another assay has as its system KM12. Description: Growth inhibition of human KM12 cells at 10 uM after 48 hrs by coulter counter method. Particulars: KM12, 48 h, read-out: GI. The essentials:
as §1

The subject of another assay is MDA-MB-468. The assay can be described thus: Growth inhibition of human MDA-MB-468 cells at 10 uM after 48 hrs by coulter counter method. The settings on record: MDA-MB-468, 48 h, read-out: GI. The essentials: as §1
Another assay concerns IGROV-1. The assay can be described thus: Growth inhibition of human IGROV1 cells at 10 uM after 48 hrs by coulter counter method. Particulars: IGROV-1, 48 h, read-out: GI. The essentials: as §1
Another assay concerns MOLT-4. Description: Growth inhibition of human MOLT4 cells at 10 uM after 48 hrs by coulter counter method. Particulars: MOLT-4, 48 h, read-out: GI. The essentials:
as §1

Another assay relates to CAKI-1. Description: Growth inhibition of human Caki1 cells at 10 uM after 48 hrs by coulter counter method. Particulars: CAKI-1, 48 h, read-out: GI. In outline: as §1
For another assay, the system named is K562. Description: Growth inhibition of human K562 cells at 10 uM after 48 hrs by coulter counter method. The settings on record: K562, 48 h, read-out: GI. In outline: as §1
For another assay, the system named is SN12C. The assay can be described thus: Growth inhibition of human SN12C cells at 10 uM after 48 hrs by coulter counter method. The settings on record: read-out: GI. The essentials: as §1
In the next assay the test system is SK-MEL-28. Description: Growth inhibition of human SK-MEL-28 cells at 10 uM after 48 hrs by coulter counter method. Particulars: SK-MEL-28, 48 h, read-out: GI. The essentials: as §1
The test system of another assay is OVCAR-8. The assay can be described thus: Growth inhibition of human OVCAR8 cells at 10 uM after 48 hrs by coulter counter method. Particulars: OVCAR-8, 48 h, read-out: GI. In outline:
as §1

For a further assay, the system named is HT-29. The assay can be described thus: Growth inhibition of human HT-29 cells at 10 uM after 48 hrs by coulter counter method. Particulars: HT-29, 48 h, read-out: GI. The essentials: as §1
For the next assay, the system named is CCRF-CEM. Description: Growth inhibition of human CCRF-CEM cells at 10 uM after 48 hrs by coulter counter method. The settings on record: read-out: GI. The essentials:
as §1

In a further assay the test system is BT-549. Description: Growth inhibition of human BT549 cells at 10 uM after 48 hrs by coulter counter method. The settings on record: BT-549, 48 h, read-out: GI. In outline:
as §1

In the next assay the test system is SR. Description: Growth inhibition of human SR cells at 10 uM after 48 hrs by coulter counter method. The settings on record: read-out: GI. In outline: as §1
Another assay deals with SF-295. The assay can be described thus: Growth inhibition of human SF295 cells at 10 uM after 48 hrs by coulter counter method. Particulars: SF-295, 48 h, read-out: GI. In outline: as §1

On to `CSc1nc2ccccc2c(=O)n1-c1ccc(Cl)cc1`, for which the inhibition of growth at 10 µM in the assay with 786-0 is 30%; in the assay on HOP-92, 30%; in the assay with HCT-116 it was 30%; in the assay with MCF7 it was 30%; in assay [1], 35.8%; in [2], 30%. Moreover, the inhibition of growth at 10 µM in the assay on MDA-MB-231, with SK-MEL-2, in the assay on NCI-H23, in the assay with A549, in the assay on UO-31 and in the assay on UACC-62 was 30% in each case. For the same molecule, the inhibition of growth at 10 µM with PC-3 worked out at 50.3%; with SK-OV-3, 30%; in the assay with SF-539, 30%; in the assay on COLO 205, 30%; in the assay with SNB-75, 30%; with U-251 it was 30%. Also, the inhibition of growth at 10 µM in the assay on HL-60(TB) was 32%; in the assay with OVCAR-4, 30%; with NCI-H522, 30%; in the assay with SF-268, 30%; in the assay with T47D, 47%; in the assay with M14, 30%. For the same molecule, the inhibition of growth at 10 µM in the assay on NCI-H226 amounted to 30%; in the assay on KM12 it was 30%; in the assay with MDA-MB-468, 30%; with IGROV-1, 30%; in the assay on MOLT-4, 31.4%; with CAKI-1, 30%. Also, the inhibition of growth at 10 µM was determined as 44.1% with K562, 30% in the assay with SN12C, 30% in the assay on SK-MEL-28 and 30% in the assay with OVCAR-8.
Turning to `COc1ccc(C2NC(=O)Nc3ccc(CNc4ccccn4)cc32)cc1` (stereo not drawn), the inhibition of growth at 10 µM in the assay with 786-0 stood at 30%; with HOP-92, 30%; in the assay with HCT-116, 36.8%; in the assay on MCF7 it was 30%; in assay [2] it was 30%; in the assay on MDA-MB-231, 30.2%. For the same molecule, the inhibition of growth at 10 µM in the assay with SK-MEL-2, in the assay on HT-29, with NCI-H23, with A549, in the assay with UO-31 and in the assay on UACC-62 was 30% throughout. The inhibition of growth at 10 µM in the assay on PC-3, in the assay with SK-OV-3, in the assay with SF-539, in the assay on COLO 205, in the assay on SNB-75 and with U-251 was 30% each time. In addition, the inhibition of growth at 10 µM was 30% in the assay with CCRF-CEM; 30% in the assay with HL-60(TB); 30% with OVCAR-4; 30% in the assay with NCI-H522; 30% with SF-268; 33.1% with T47D. Further, the inhibition of growth at 10 µM in the assay on M14, in the assay on NCI-H226, in the assay on BT-549, in the assay with KM12, with MDA-MB-468 and in the assay on IGROV-1 was 30% each time. The inhibition of growth at 10 µM in the assay with MOLT-4, with CAKI-1, with SR, in the assay on K562, in the assay on SN12C and with SK-MEL-28 was 30% each time. For the same molecule, the inhibition of growth at 10 µM with OVCAR-8 turned out to be 30%.
As to `COc1ccc(-n2c(Nc3cc(O)[nH]c(=O)n3)nc3ccccc3c2=O)cc1`, the inhibition of growth at 10 µM in the assay on SF-295 turned out to be 80.8%.
Same read-out and setting: for `CCn1c(Nc2cc(O)nc(S)n2)nc2ccccc2c1=O` the value was 59.9%.
